Measurements of several laboratories.
Lines come from different studies, so protocols differ.
Target: Insulin receptor (INSR, Homo sapiens, UniProt P06213)

C#Cc1n[nH]c2c(-c3cn([C@@H](C)c4ccccc4)c(=O)[nH]c3=O)cc(F)cc12  inhibition (enzyme activity, inhibitor; 0.1 µM): 7.7%
Cc1ncc(C)n2nc(/C=C/c3nc(N4CCCC4)cc(N4CCOCC4)n3)nc12  inhibition (enzyme activity, inhibitor; 10 µM): 37%
c1ccc(C(NCCNC(c2ccccc2)c2ccccc2)c2ccccc2)cc1  inhibition (enzyme activity, inhibitor; 10 µM): -6%
O=c1[nH]c2ccccc2n1C1CCN(Cc2ccc(-c3[nH]c4cc5ncnc5cc4nc3-c3ccccc3)cc2)CC1  remaining signal (cell-free assay; 0.5 µM): 102%
N#CC1(c2ccccn2)CCN(Cc2cc(C(=O)O)c(=O)n3ccccc23)CC1  remaining binding (cell-free assay, competition with immobilised ligand; 1 µM): 74%
Cn1cc(-c2cccc(N3CCc4c(sc5c4CC(C)(C)C5)C3=O)c2CO)cc(Nc2ccncn2)c1=O  inhibition (enzyme activity, inhibitor; 1 µM): 6%
Cn1cncc1[C@@](O)(COc1ccc(C#N)cc1-c1ccc(OC(F)(F)F)cc1)c1ccc(C#N)cc1  remaining binding (cell-free assay, competition with immobilised ligand; 1 µM): 84%
C#Cc1n[nH]c2c(-c3cn([C@@H](C)c4ccccn4)c(=O)[nH]c3=O)cc(F)cc12  inhibition (enzyme activity, inhibitor; 0.1 µM): 9%
COc1ncccc1-c1cnn2ccc(N3CCN(C(=O)OC(C)C)CC3)nc12  remaining binding (binding, competition with immobilised ligand; 1 µM): 95%
Cn1cc(-c2cc(F)cc(N3CCn4c(cc5c4CCCC5)C3=O)c2CO)cc(Nc2ccc(N3CCN(C4COC4)CC3)cn2)c1=O  inhibition (enzyme activity, inhibitor; 0.1 µM): 8%
O=C(Nc1cccnn1)N1CCN([C@@H]2CCOc3cc(C(F)(F)F)ccc32)CC1  inhibition (enzyme activity, inhibitor; 20 µM): 14%
Nc1ncc(-c2nc(N3CCOCC3)nc(N3CCOCC3)n2)c(C(F)F)n1  remaining binding (cell-free assay, competition with immobilised ligand; 10 µM): 50%
Cc1nn(C)cc1-c1nc2c(N3CCN(Cc4ccc(Cl)cc4)CC3)c(Cl)cnc2[nH]1  remaining binding (binding, competition with immobilised ligand; 1 µM): 100%
CC(C)(C)c1cc(C=C(C#N)C#N)cc(Br)c1O  remaining activity (enzyme activity, inhibitor; 0.5 µM): 105%
C[C@H](C(=O)N[C@H]1COc2ccccc2[C@@H]1S(C)(=O)=O)c1ccc(F)cc1  inhibition (enzyme activity, inhibitor; 10 µM): -14%
